{
  "source": "paper PMC6706283",
  "about": "(Bioorganic & medicinal chemistry, 2019)",
  "key": {"PAR1 [1]": {"target": "T1, PAR1 (Homo sapiens, UniProt P25116)", "T1 sequence (P25116 22-425)": "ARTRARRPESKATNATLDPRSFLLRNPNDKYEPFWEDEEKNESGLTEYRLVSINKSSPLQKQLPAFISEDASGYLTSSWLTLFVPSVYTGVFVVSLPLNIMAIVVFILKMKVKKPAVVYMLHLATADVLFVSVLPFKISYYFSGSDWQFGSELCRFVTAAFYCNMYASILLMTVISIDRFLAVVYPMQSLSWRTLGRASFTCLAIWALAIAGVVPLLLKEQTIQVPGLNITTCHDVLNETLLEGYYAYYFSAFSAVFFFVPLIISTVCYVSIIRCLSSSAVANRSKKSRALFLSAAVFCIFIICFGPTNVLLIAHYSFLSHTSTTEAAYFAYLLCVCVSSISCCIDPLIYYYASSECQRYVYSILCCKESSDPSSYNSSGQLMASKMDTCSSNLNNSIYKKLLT", "experiment": "intracellular calcium mobilization", "format": "cell-based", "conditions": "for activity in the iCa2+ assay (in words): EA.hy926 cells, TFLLRN-NH2", "summary_of_the_method": "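Adherent EA.hy926 endothelial cells in 96-well plates; intracellular Ca2+ mobilization triggered by PAR1 tethered-ligand peptide TFLLRN-NH2 (5 µM). Single-point screen: test compound at 10 µM, % inhibition from n = 4 wells unless noted, with SEM. IC50: 3 wells per concentration, curves fitted by 4-variable non-linear regression. Summary IC50 is the average of independent assays. Selectivity run used agonist at 3.16 µM.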"}, "PAR2": {"target": "T2, PAR2 (Homo sapiens, UniProt P55085)", "T2 sequence (P55085 26-397)": "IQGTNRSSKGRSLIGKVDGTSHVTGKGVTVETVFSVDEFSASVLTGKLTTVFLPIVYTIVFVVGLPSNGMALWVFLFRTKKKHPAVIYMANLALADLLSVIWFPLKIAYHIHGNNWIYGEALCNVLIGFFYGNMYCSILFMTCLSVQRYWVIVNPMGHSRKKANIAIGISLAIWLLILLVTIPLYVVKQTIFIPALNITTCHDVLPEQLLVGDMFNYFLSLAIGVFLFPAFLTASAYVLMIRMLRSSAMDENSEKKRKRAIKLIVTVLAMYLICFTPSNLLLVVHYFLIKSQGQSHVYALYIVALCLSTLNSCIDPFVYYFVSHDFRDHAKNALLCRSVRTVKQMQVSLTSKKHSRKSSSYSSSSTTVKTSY", "experiment": "PAR2", "format": "cell-based", "conditions": "parmodulins 10 μM, vorapaxar 0.316 μM; SLIGKV-NH2 3.16 μM", "summary_of_the_method": "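Intracellular Ca2+ mobilization assay in EA.hy926 endothelial cells. Cells were pretreated with test compound (10 µM) or reference antagonist (0.316 µM), then stimulated with PAR2 agonist SLIGKV-NH2 (3.16 µM). A parallel run stimulated with PAR1 agonist TFLLRN-NH2 at 3.16 µM.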"}, "PAR1 [2]": {"target": "T1, PAR1", "format": "cell-based", "conditions": "increasing concentrations of antagonist", "summary_of_the_method": "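EA.hy926 endothelial cells; Ca2+ mobilization concentration-response curves for PAR1 agonist TFLLRN-NH2 were recorded at several increasing concentrations of test compound. Agonist efficacy was compared across antagonist levels.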"}, "human washed platelets": {"test_system": "human washed platelets", "experiment": "human platelet aggregation assay", "format": "cell-based", "conditions": "parmodulin 10 μM, SFLLRN-NH2 1.5 μM", "summary_of_the_method": "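Washed human platelets were incubated with test compound (10 µM), then stimulated with PAR1/2 agonist SFLLRN-NH2 (1.5 µM). Aggregation traces were recorded against DMSO vehicle control traces.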"}, "tissue factor (TF) mRNA": {"test_system": "tissue factor (TF) mRNA", "experiment": "qPCR assay of TNF-α induced tissue factor expression in HUVEC", "format": "cell-based, human", "conditions": "10 μM, TNF-α 25 ng/mL added at 1 h, mRNA at 4 h", "summary_of_the_method": "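HUVEC were treated with test compound (10 µM) at t = 0 and TNF-α (25 ng/mL) at t = 1 h. Tissue factor mRNA was quantified by qPCR at t = 4 h, n = 3. Analysis by one-way ANOVA with Bonferroni multiple-comparisons test.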"}, "hepG2 cells": {"test_system": "hepG2 cells", "experiment": "cytotoxicity in hepG2 cells", "format": "cell-based", "conditions": "human hepG2 cells"}, "[3]": {"target": "SERT (serotonin transporter) (Homo sapiens, UniProt P31645)", "sequence (P31645 whole entry, species assumed)": "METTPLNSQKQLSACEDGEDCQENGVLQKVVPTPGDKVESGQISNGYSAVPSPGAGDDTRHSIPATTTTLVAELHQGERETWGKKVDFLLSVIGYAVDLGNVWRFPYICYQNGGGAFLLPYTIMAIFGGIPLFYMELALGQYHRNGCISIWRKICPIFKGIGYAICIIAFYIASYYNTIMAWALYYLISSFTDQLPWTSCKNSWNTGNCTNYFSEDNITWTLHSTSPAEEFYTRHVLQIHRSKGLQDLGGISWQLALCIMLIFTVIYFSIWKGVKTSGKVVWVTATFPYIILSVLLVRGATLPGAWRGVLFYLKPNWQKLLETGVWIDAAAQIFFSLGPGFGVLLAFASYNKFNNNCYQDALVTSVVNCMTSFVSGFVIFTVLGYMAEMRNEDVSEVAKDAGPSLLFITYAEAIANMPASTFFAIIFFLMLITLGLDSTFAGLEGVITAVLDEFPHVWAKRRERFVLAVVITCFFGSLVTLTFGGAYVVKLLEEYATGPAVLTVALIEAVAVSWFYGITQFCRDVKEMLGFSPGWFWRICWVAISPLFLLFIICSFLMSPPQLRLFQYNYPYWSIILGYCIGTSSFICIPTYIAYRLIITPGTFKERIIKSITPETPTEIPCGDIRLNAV", "experiment": "PDSP radioligand binding, SERT", "conditions": "read-out: mean % inhibition of binding, SERT"}, "[4]": {"target": "5HT-5A (5-hydroxytryptamine receptor) (Homo sapiens, UniProt P47898)", "sequence (P47898 whole entry, species assumed)": "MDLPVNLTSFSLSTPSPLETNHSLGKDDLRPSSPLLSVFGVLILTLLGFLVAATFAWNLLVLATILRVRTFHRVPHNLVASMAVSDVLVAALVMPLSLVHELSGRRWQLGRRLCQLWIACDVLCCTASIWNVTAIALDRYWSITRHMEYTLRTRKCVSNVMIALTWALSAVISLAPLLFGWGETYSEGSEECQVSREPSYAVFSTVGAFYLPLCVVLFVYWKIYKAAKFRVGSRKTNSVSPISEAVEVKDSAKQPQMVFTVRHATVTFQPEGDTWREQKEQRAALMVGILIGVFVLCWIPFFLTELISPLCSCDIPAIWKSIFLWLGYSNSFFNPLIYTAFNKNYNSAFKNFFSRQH", "experiment": "PDSP radioligand binding, 5HT-5A", "conditions": "read-out: mean % inhibition of binding, 5HT-5A"}, "PAR1 [5]": {"target": "T1, PAR1", "conditions": "cited from earlier work"}, "platelets": {"test_system": "platelets", "conditions": "cited from earlier work"}, "[6]": {"conditions": "after 5 h; cited from earlier work"}, "[7]": {"conditions": "cited from earlier work"}, "[8]": {"experiment": "human liver microsome stability", "format": "in vitro ADME", "conditions": "1 h"}},
  "note": "Entries after “also recorded” stand apart in the source; their conditions may differ. Read-outs that look alike come from different tables or passages of the source.",
  "data": [
    {"smiles": "O=C(Nc1cccc(NC(=O)c2ccccc2Br)c1)c1cocn1", "note": "[compound 39]", "values": [
      {"measurement": "activity in the iCa2+ assay (in words)", "setting": "PAR1 [1]", "value": "very good inhibition"},
      {"measurement": "inhibition of PAR1", "setting": "PAR1 [1]; selectivity study: parmodulin 10 μM, TFLLRN-NH2 3.16 μM", "value": "less than 75%"}
    ]},
    {"smiles": "O=C(Nc1cccc(NC(=O)C2CCOC2)c1)c1ccccc1Br", "note": "(centres unmarked) [compound 37]", "values": [
      {"measurement": "activity in the iCa2+ assay (in words)", "setting": "PAR1 [1]", "value": "only modest inhibition"}
    ]},
    {"smiles": "O=C(Nc1cccc(NC(=O)c2ccccc2Br)c1)c1cnco1", "note": "[NRD-21, N-[3-(2-bromobenzamido)phenyl]-1,3-oxazole-5-carboxamide]", "values": [
      {"measurement": "activity in the iCa2+ assay (in words)", "setting": "PAR1 [1]; listed as 38", "value": "very good inhibition; also recorded: much better efficacy than 39"},
      {"measurement": "PAR2 activity?", "setting": "PAR2", "value": "None observed"},
      {"measurement": "effect on the efficacy of the PAR1 agonist TFLLRN-NH2", "setting": "PAR1 [2]", "value": "reduction in efficacy"},
      {"measurement": "inhibition of platelet aggregation", "setting": "human washed platelets", "value": "Complete inhibition"},
      {"measurement": "effect on TNF-α induced TF expression (mRNA)", "setting": "tissue factor (TF) mRNA", "value": "below baseline levels"},
      {"measurement": "Cytotoxicity (CC50)", "setting": "hepG2 cells", "value": "no measurable toxicity"},
      {"measurement": "inhibition at 10 µM", "setting": "[3]", "value": -44, "unit": "%"},
      {"measurement": "inhibition at 10 µM", "setting": "[4]", "value": -31, "unit": "%"}
    ]},
    {"smiles": "CCC(C)C(=O)Nc1cccc(NC(=O)c2ccccc2Br)c1", "note": "(centres unmarked) [compound 7]", "values": [
      {"measurement": "activity in the iCa2+ assay (in words)", "setting": "PAR1 [1]", "value": "weak efficacy"}
    ]},
    {"smiles": "O=C(Nc1cccc(NC(=O)C2CCCC2)c1)c1ccccc1Br", "note": "[compound 3]", "values": [
      {"measurement": "activity in the iCa2+ assay (in words)", "setting": "PAR1 [1]", "value": "moderate inhibition"}
    ]},
    {"smiles": "CCC(=O)Nc1cccc(NC(=O)c2ccccc2Br)c1", "note": "[compound 8]", "values": [
      {"measurement": "activity in the iCa2+ assay (in words)", "setting": "PAR1 [1]", "value": "decreased activity"}
    ]},
    {"smiles": "O=C(Nc1cccc(NC2CCCC2)c1)c1ccccc1Br", "note": "[compound 29]", "values": [
      {"measurement": "activity in the iCa2+ assay (in words)", "setting": "PAR1 [1]", "value": "evidence of activation"}
    ]},
    {"smiles": "CN(C)CC(=O)Nc1cccc(NC(=O)c2ccccc2Br)c1", "note": "[compound 25]", "values": [
      {"measurement": "activity in the iCa2+ assay (in words)", "setting": "PAR1 [1]", "value": "complete loss of activity"}
    ]},
    {"smiles": "C#CCCC(=O)Nc1cccc(NC(=O)c2ccccc2Br)c1", "note": "[compound 11]", "values": [
      {"measurement": "activity in the iCa2+ assay (in words)", "setting": "PAR1 [1]", "value": "decreased efficacy and/or potency"}
    ]},
    {"smiles": "O=C(Nc1cccc(NC(=O)C2CCCO2)c1)c1ccccc1Br", "note": "(centres unmarked) [compound 36]", "values": [
      {"measurement": "activity in the iCa2+ assay (in words)", "setting": "PAR1 [1]", "value": "only modest inhibition"}
    ]},
    {"smiles": "CCCN(CCC)c1cccc(NC(=O)c2ccccc2Br)c1", "note": "[compound 26]", "values": [
      {"measurement": "activity in the iCa2+ assay (in words)", "setting": "PAR1 [1]", "value": "weak activity"}
    ]},
    {"smiles": "CCCCNc1cccc(NC(=O)c2ccccc2Br)c1", "note": "[compound 5]", "values": [
      {"measurement": "activity in the iCa2+ assay (in words)", "setting": "PAR1 [5]; as previously reported", "value": "very good activity"}
    ]},
    {"smiles": "CC(C)CC(=O)Nc1cccc(NC(=O)c2ccccc2Br)c1", "note": "[compound 2]", "values": [
      {"measurement": "activity in the endothelial iCa2+ assay (in words)", "setting": "PAR1 [5]; EA.hy926 cells", "value": "mediocre inhibition"},
      {"measurement": "inhibition in the platelet P-selectin assay (in words)", "setting": "platelets", "value": "equipotent to ML161"},
      {"measurement": "stability in mouse plasma, % remaining", "setting": "[6]", "value": 65, "unit": "%"},
      {"measurement": "solubility in water with 1% DMSO", "setting": "[7]", "value": 9, "unit": "µM"}
    ]},
    {"smiles": "CCCNCc1cccc(NC(=O)c2ccccc2Br)c1", "note": "[compound 28]", "values": [
      {"measurement": "activity in the iCa2+ assay (in words)", "setting": "PAR1 [1]", "value": "steep drop in efficacy"}
    ]},
    {"smiles": "CCCCOc1cccc(NC(=O)c2ccccc2Br)c1", "note": "[compound 24]", "values": [
      {"measurement": "activity in the iCa2+ assay (in words)", "setting": "PAR1 [1]", "value": "moderate activity"}
    ]},
    {"smiles": "COCCNc1cccc(NC(=O)c2ccccc2Br)c1", "note": "[compound 27]", "values": [
      {"measurement": "activity in the iCa2+ assay (in words)", "setting": "PAR1 [1]", "value": "weak activity"}
    ]},
    {"smiles": "CCCCC(=O)Nc1cccc(NC(=O)c2ccccc2Br)c1", "note": "[compound 10]", "values": [
      {"measurement": "activity in the iCa2+ assay (in words)", "setting": "PAR1 [1]", "value": "decreased efficacy and/or potency"}
    ]},
    {"smiles": "O=C(Nc1cccc(N2CCCC2)c1)c1ccccc1Br", "note": "[compound 30]", "values": [
      {"measurement": "activity in the iCa2+ assay (in words)", "setting": "PAR1 [1]", "value": "evidence of activation"}
    ]},
    {"smiles": "CCCC(=O)Nc1cccc(NC(=O)c2ccccc2Br)c1", "note": "[ML161]", "values": [
      {"measurement": "PAR2 activity?", "setting": "PAR2", "value": "None observed"},
      {"measurement": "Microsomal stability", "setting": "[8]", "value": "99% (1 h, human)"},
      {"measurement": "inhibition of platelet aggregation", "setting": "human washed platelets", "value": "Complete inhibition"},
      {"measurement": "effect on TNF-α induced TF expression (mRNA)", "setting": "tissue factor (TF) mRNA", "value": "blocked the ~3-fold increase in TF expression"},
      {"measurement": "inhibition at 10 µM", "setting": "[3]", "value": -44, "unit": "%"},
      {"measurement": "stability in mouse plasma, % remaining", "setting": "[6]", "value": 2, "unit": "%"}
    ]}
  ]
}
